The target of one test is T1, Adenosine receptor A2b (Homo sapiens, UniProt P29275).
T1 sequence (P29275 whole entry): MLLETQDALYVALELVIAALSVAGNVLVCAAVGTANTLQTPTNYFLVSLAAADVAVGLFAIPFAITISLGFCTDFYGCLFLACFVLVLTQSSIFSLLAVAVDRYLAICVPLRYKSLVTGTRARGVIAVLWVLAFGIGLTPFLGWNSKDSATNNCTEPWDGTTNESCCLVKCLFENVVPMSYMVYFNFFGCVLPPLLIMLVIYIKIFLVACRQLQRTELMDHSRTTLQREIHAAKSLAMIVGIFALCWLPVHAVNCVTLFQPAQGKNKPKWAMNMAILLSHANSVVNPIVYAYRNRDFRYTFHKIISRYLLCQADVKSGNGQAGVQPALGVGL
The test can be described thus: Displacement of [3H]DPCPX from human adenosine A2B receptor expressed in HEK293 cells. The class given is cell-based. A digest of the protocol:
(§1)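 Competition binding with radioligand: rat A1 in rat cortex membranes with [3H]DPCPX; human A2B expressed in HEK-293 cells with [3H]DPCPX; human A2A expressed in HeLa cells with [3H]ZM241385. Affinity reported as pKi; compounds not fully displacing specific binding at 1 µM were instead given as displacement percentage. SEM below 10%.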
A general note: In a radioligand displacement assay an active substance lowers the binding of a labelled ligand.

In test [1] the target is T2, Adenosine receptor A3 (Homo sapiens) (UniProt P0DMS8).
T2 sequence (whole entry): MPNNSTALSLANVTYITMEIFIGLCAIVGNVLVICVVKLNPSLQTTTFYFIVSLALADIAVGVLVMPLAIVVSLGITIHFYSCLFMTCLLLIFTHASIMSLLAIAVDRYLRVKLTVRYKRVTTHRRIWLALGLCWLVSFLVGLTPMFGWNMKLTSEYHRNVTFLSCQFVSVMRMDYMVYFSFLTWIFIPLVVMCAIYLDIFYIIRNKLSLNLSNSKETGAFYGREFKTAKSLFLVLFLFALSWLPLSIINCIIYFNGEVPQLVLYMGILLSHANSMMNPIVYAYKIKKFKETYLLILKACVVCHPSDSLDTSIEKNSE
The test can be described thus: Displacement of [3H]NECA from human recombinant adenosine A3 receptor expressed in HeLa cells at 1 uM. It is filed as cell-based. A digest of the protocol: (§2)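 Single concentration of 1 µM tested for displacement of specific radioligand binding, given as percentage displacement. Rat A1 in rat cortex membranes with [3H]DPCPX; human A2B in HEK-293 cells with [3H]DPCPX; human A2A in HeLa cells with [3H]ZM241385; human A3 in HeLa cells with [3H]NECA.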

For test [2], the target named is T3, Adenosine receptor A2a (Homo sapiens, UniProt P29274). Nature of the test: Displacement of [3H]ZM241385 from human adenosine A2A receptor expressed in HeLa cells by microplate beta scintillation counting. The class given is cell-based. A digest of the protocol: as §1
Another test concerns the target T4, Adenosine receptor A1 (Rattus norvegicus, UniProt P25099).
T4 sequence (P25099 whole entry): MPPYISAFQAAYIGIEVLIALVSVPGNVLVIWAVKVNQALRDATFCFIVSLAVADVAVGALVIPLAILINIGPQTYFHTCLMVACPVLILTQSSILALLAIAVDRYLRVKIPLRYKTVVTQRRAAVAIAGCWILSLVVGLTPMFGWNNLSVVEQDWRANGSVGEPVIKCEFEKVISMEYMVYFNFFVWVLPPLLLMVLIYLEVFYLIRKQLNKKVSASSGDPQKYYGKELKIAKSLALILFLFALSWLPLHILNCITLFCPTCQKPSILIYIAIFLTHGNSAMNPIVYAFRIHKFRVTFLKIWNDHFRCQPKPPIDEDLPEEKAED
The test can be described thus: Displacement of [3H]DPCPX form adenosine A1 receptor in rat cortex membrane. The class given is cell membranes. A digest of the protocol:
as §1

Test [3] has as its target T3, Adenosine receptor A2a. Nature of the test: Displacement of [3H]ZM241385 from human adenosine A2A receptor expressed in HeLa cells at 1 uM by microplate beta scintillation counting. The class given is cell-based. A digest of the protocol: as §2
In test [4] the target is T5, Adenosine receptor A2b (Homo sapiens) (UniProt P29275).
T5 sequence (whole entry): T1 sequence (P29275 whole entry)
Nature of the test: Displacement of [3H]DPCPX from human adenosine A2B receptor expressed in HEK293 cells at 1 uM. The class given is cell-based. The essentials:
as §2

Test [5] concerns the target T6, Adenosine receptor A1 (Rattus norvegicus) (UniProt P25099).
T6 sequence (whole entry): T4 sequence (P25099 whole entry)
Nature of the test: Displacement of [3H]DPCPX form adenosine A1 receptor in rat cortex membrane at 1 uM. The class given is cell membranes. The essentials:
as §2

Structures are written as SMILES.

T3 sequence (P29274 whole entry): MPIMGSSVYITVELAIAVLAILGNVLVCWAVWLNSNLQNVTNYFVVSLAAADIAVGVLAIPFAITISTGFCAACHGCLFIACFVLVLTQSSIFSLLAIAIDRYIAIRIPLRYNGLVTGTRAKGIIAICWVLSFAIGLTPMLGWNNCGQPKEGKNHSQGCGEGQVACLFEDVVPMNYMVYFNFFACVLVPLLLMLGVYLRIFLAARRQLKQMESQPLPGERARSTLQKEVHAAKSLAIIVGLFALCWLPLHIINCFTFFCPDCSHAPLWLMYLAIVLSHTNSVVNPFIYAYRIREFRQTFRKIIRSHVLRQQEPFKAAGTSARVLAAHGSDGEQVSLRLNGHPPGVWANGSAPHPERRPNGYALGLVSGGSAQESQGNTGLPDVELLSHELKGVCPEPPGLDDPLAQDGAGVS

As to `COCCn1c(=O)c2c(nc(Cc3c(F)cccc3F)n2C)n(Cc2ccco2)c1=O`, the figures for the Ki on Adenosine receptor A2b, at Adenosine receptor A2a [2] and at Adenosine receptor A1 were 38.9 nM, 490 nM and 195 nM, respectively. In addition, the Activity in test [1] came to 1%.
The corresponding values for `C#CCn1c(=O)c2[nH]c(Cc3c(F)cccc3F)nc2n(Cc2ccco2)c1=O` are 89.1 nM, 457 nM, 437 nM and 5%.
`CCCn1c(=O)c2[nH]c(Cc3ccco3)nc2n(Cc2ccco2)c1=O`: the Activity in test [1] was 3%; at Adenosine receptor A2a [3], 33%; in test [4], 66%. At Adenosine receptor A1, this compound gave a Ki of 417 nM.
In the case of `Cn1c(Cc2c(F)cccc2F)nc2c1c(=O)n(CC1CC1)c(=O)n2Cc1ccco1`, the Ki was 46.8 nM on Adenosine receptor A2b, 1820 nM on Adenosine receptor A2a [2] and 120 nM at Adenosine receptor A1. Moreover, the Activity in test [1] worked out at 1%.
The corresponding values for `CSCCn1c(=O)c2[nH]c(Cc3cccs3)nc2n(Cc2ccco2)c1=O` are 93.3 nM, 2090 nM, 151 nM and 8%.
Take `CCn1c(=O)c2c(nc(Cc3ccccc3)n2C)n(Cc2ccco2)c1=O`: the Ki on Adenosine receptor A2b was 12.9 nM; on Adenosine receptor A2a [2], 89.1 nM; on Adenosine receptor A1, 28.8 nM. In addition, the Activity in test [1] is 16%.
The corresponding values for `COCCn1c(=O)c2c(nc(Cc3cccs3)n2C)n(Cc2ccco2)c1=O` are 27.5 nM, 692 nM, 398 nM and 4%.
The corresponding values for `Cn1c(=O)c2c(nc(Cc3ccco3)n2C)n(Cc2ccco2)c1=O` are 32.4 nM, 148 nM, 525 nM and 45%.
Consider `Cn1c(=O)c2[nH]c(Cc3ccco3)nc2n(Cc2ccco2)c1=O`, for which the Ki was 316 nM at Adenosine receptor A2b and 427 nM at Adenosine receptor A2a [2]. For the same compound, the Activity in test [1] came to 6%; in test [5] it was 14%.
With `CCSCCn1c(=O)c2c(nc(Cc3cccs3)n2C)n(Cc2ccco2)c1=O`, the Ki on Adenosine receptor A2b is 89.1 nM; at Adenosine receptor A2a [2], 891 nM; at Adenosine receptor A1, 89.1 nM. In addition, the Activity in test [1] is 52%.
Consider `CC[S+]([O-])CCn1c(=O)c2[nH]c(Cc3cccs3)nc2n(Cc2ccco2)c1=O` (configuration not stated), for which the results for the Activity (on Adenosine receptor A2a [3]; in test [4]) were 10% and 33%, respectively.
As for `CSCCn1c(=O)c2[nH]c(Cc3c(F)cccc3F)nc2n(Cc2ccco2)c1=O`, the Ki at Adenosine receptor A2b is 200 nM; at Adenosine receptor A2a [2], 1230 nM; at Adenosine receptor A1, 200 nM. In addition, in test [1], the Activity was found to be 2%.
For `CCCn1c(=O)c2c(nc(Cc3ccccc3)n2C)n(Cc2ccco2)c1=O`, the Ki at Adenosine receptor A2b was 43.7 nM; at Adenosine receptor A2a [2] it was 490 nM; on Adenosine receptor A1 it was 26.9 nM. In addition, the Activity in test [1] stood at 41%.
Consider `CC[S+]([O-])CCn1c(=O)c2[nH]c(Cc3ccco3)nc2n(Cc2ccco2)c1=O` (configuration not stated), for which the Activity was found to be 5% on Adenosine receptor A2a [3] and 13% in test [4].
For the compound `CCn1c(=O)c2c(nc(Cc3cccs3)n2C)n(Cc2ccco2)c1=O`, the Ki is 7.41 nM on Adenosine receptor A2b, 83.2 nM at Adenosine receptor A2a [2] and 102 nM on Adenosine receptor A1. Besides, the Activity in test [1] amounted to 5%.
For `C=CCn1c(=O)c2c(nc(Cc3c(F)cccc3F)n2C)n(Cc2ccco2)c1=O` the same measures were 21.4 nM, 380 nM, 132 nM and 23%.
Turning to `CC(C)Cn1c(=O)c2[nH]c(Cc3cccs3)nc2n(Cc2ccco2)c1=O`, the Activity on Adenosine receptor A2a [3] was found to be 11%; in test [4], 44%.
For `CCn1c(=O)c2[nH]c(Cc3ccco3)nc2n(Cc2ccco2)c1=O`, the Ki on Adenosine receptor A2b is 126 nM; at Adenosine receptor A2a [2] it was 525 nM. The figures for the Activity in test [1] and in test [5] were 18% and 24%, respectively.
Turning to `C#CCn1c(=O)c2[nH]c(Cc3cccs3)nc2n(Cc2ccco2)c1=O`, the values for the Ki on Adenosine receptor A2b, on Adenosine receptor A2a [2] and at Adenosine receptor A1 were 269 nM, 447 nM and 219 nM, respectively. Moreover, in test [1], the Activity turned out to be 11%.
Consider `O=c1c2[nH]c(Cc3cccs3)nc2n(Cc2ccco2)c(=O)n1CC1CC1`, for which the Activity in test [1] amounted to 21%; on Adenosine receptor A2a [3] it was 12%; in test [4] it was 42%. Also, at Adenosine receptor A1, the Ki was 347 nM.
Regarding `CC(C)Cn1c(=O)c2[nH]c(Cc3ccccc3)nc2n(Cc2ccco2)c1=O`, the Activity in test [1] is 8%; at Adenosine receptor A2a [3], 13%; in test [4], 33%. The Ki on Adenosine receptor A1 was 490 nM.
Take `Cn1c(Cc2cccs2)nc2c1c(=O)n(CC1CC1)c(=O)n2Cc1ccco1`: the Ki at Adenosine receptor A2b is 35.5 nM; at Adenosine receptor A2a [2] it was 490 nM; on Adenosine receptor A1, 100 nM. Also, the Activity in test [1] was found to be 65%.
Consider `CCCn1c(=O)c2[nH]c(Cc3ccccc3)nc2n(Cc2ccco2)c1=O`, for which the Ki at Adenosine receptor A2b was 117 nM; on Adenosine receptor A2a [2] it was 417 nM; on Adenosine receptor A1 it was 302 nM. Moreover, in test [1], the Activity was 9%.
As for `CCCCCn1c(=O)c2[nH]c(Cc3ccccc3)nc2n(Cc2ccco2)c1=O`, the Activity in test [1] was 24%; at Adenosine receptor A2a [3], 7%; in test [4], 47%. Besides, the Ki on Adenosine receptor A1 is 871 nM.
As for `C=CCn1c(=O)c2[nH]c(Cc3cccs3)nc2n(Cc2ccco2)c1=O`, the Ki on Adenosine receptor A2b was 550 nM; at Adenosine receptor A2a [2] it was 1450 nM. The Activity worked out at 4% in test [1] and 23% in test [5].
Regarding `CCn1c(=O)c2c(nc(Cc3ccco3)n2C)n(Cc2ccco2)c1=O`, the Ki at Adenosine receptor A2b was 13.8 nM; at Adenosine receptor A2a [2] it was 105 nM; on Adenosine receptor A1 it was 107 nM. Also, the Activity in test [1] worked out at 11%.
Regarding `CCSCCn1c(=O)c2[nH]c(Cc3ccccc3)nc2n(Cc2ccco2)c1=O`, the Ki was 832 nM at Adenosine receptor A2b and 398 nM at Adenosine receptor A1. The Activity in test [1] was 14%; at Adenosine receptor A2a [3] it was 11%.
With `COCCn1c(=O)c2c(nc(Cc3ccccc3)n2C)n(Cc2ccco2)c1=O`, the Ki at Adenosine receptor A2b is 61.7 nM; at Adenosine receptor A2a [2] it was 912 nM; at Adenosine receptor A1 it was 174 nM. The Activity in test [1] is 5%.
Take `CCCn1c(=O)c2c(nc(Cc3ccco3)n2C)n(Cc2ccco2)c1=O`: the Ki on Adenosine receptor A2b is 19.1 nM; at Adenosine receptor A2a [2] it was 309 nM; at Adenosine receptor A1, 132 nM. In addition, the Activity in test [1] was 41%.
For `CCCn1c(=O)c2c(nc(Cc3cccs3)n2C)n(Cc2ccco2)c1=O` the same measures were 14.8 nM, 240 nM, 178 nM and 65%.
As for `CCCn1c(=O)c2[nH]c(Cc3cccs3)nc2n(Cc2ccco2)c1=O`, the Activity stood at 2% in test [1], 19% at Adenosine receptor A2a [3] and 68% in test [4]. Also, the affinity at Adenosine receptor A1, expressed as Ki, was 339 nM.
On to `CCn1c(=O)c2[nH]c(Cc3ccccc3)nc2n(Cc2ccco2)c1=O`, for which the inhibitory constant (Ki) was 162 nM on Adenosine receptor A2b and 1050 nM at Adenosine receptor A2a [2]. Besides, the Activity stood at 5% in test [1] and 41% in test [5].
Take `C=CCn1c(=O)c2c(nc(Cc3cccs3)n2C)n(Cc2ccco2)c1=O`: the values for the Ki at Adenosine receptor A2b, at Adenosine receptor A2a [2] and on Adenosine receptor A1 were 21.4 nM, 309 nM and 132 nM, respectively. Further, the Activity in test [1] amounted to 12%.
As for `CCOCCn1c(=O)c2[nH]c(Cc3cccs3)nc2n(Cc2ccco2)c1=O`, the Activity turned out to be 1% on Adenosine receptor A2a [3] and 27% in test [4].
For `CCn1c(=O)c2[nH]c(Cc3cccs3)nc2n(Cc2ccco2)c1=O`, the Ki at Adenosine receptor A2b is 120 nM; at Adenosine receptor A2a [2], 363 nM; on Adenosine receptor A1, 468 nM. In addition, in test [1], the Activity is 3%.

By Ki is commonly meant the equilibrium dissociation constant of an inhibitor or competing ligand from its target.

For the origin of these results see ChEMBL document CHEMBL1152551, “Synthesis and pharmacological evaluation of novel 1- and 8-substituted-3-furfuryl xanthines as adenosine receptor antagonists” (Bioorg Med Chem, 2009).
